Hits are enriched below; roughly 2.3% of the tested compounds scored in any of these assays.
MT1-MMP act inh: inhibitors of human MT1-MMP activation; HT1080 RFP-PRO-GFP cells, GFP/RFP ratio fluorescence, overnight; percent of plate control window, DMSO zero; GFP/RFP ratio change, % at 20 µM; 0.061% of 360,000 active; AID 651647;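 active = GFP/RFP ratio change of at least 30% with cell ATP level not reduced by more than half and red fluorescence within 50% of control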
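Assay system: HT1080 RFP-PRO-GFP cells. Benchmarks: DMSO vehicle wells and RFP-L50D-GFP reporter cell wells. Times: overnight cell settling, then overnight compound exposure, 37 °C, 5% CO2. Compound: 20 µM single dose, 1% DMSO. Read-out basis: GFP/RFP fluorescence ratio.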
ATG4B inhibitor: ATG4B (human) cysteine protease inhibition; inhibition, % at 8.33 µM; 0.51% of 340,000 active; AID 504462; ATG4B cleavage of LC3-PLA2, NBD-HPC fluorescence, 1 h; in the data active = inhibition above about 40%
Target sequence (Q9Y4P1 whole entry, looked up): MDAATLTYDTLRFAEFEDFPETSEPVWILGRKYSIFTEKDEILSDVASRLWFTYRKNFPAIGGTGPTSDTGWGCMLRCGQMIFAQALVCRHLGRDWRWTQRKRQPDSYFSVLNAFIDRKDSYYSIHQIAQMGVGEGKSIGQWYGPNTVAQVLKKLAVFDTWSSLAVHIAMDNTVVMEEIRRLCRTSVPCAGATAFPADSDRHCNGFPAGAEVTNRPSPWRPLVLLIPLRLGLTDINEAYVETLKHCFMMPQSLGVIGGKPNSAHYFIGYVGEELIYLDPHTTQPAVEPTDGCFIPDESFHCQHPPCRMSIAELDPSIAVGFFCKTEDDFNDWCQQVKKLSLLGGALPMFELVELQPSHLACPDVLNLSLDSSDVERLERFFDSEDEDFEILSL
SKN-1 block: blocks SKN-1 activity in C. elegans | AID 624304 | inhibition, % at 21.8 µM | C. elegans VP596 Pgst-4::GFP/RFP ratio, acrylamide-induced, 24 h | 0.49% of 360,000 active;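 active = interference check ratio from 0.5 to 1.5 plus GFP to RFP signal ratio inhibition reaching or exceeding a fixed threshold, cut at about 30% in these data, passing the limit was not always enough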
MPTP block: blocks calcium-induced mitochondrial swelling. 1.4% of 360,000 active. isolated mouse mitochondria, Ca2+ swelling absorbance, 30 min. inhibition, % at 10 µM. AID 602449;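 active = inhibition of 50% or more, scaled per plate between neutral and stimulator controls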;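 also: 0% = DMSO wells given calcium and 100% = 1 mM EGTA wells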
ATG4B conf: confirmation of human ATG4B inhibitors; shares compounds with ATG4B inhibitor; ATG4B protease fluorescent substrate cleavage assay; inhibition, % at 8.33 µM; 92% of 320 active; AID 504757; in the data active = inhibition above about 39%
PLA2 ctr: PLA2 (human) inhibition in ATG4B counter-screen | shares compounds with ATG4B inhibitor | inhibition, % at 8.33 µM | purified PLA2, NBD-C6-HPC fluorescence, 45 min | 66% of 1,600 active; in the data active = inhibition above about 50%
Target sequence (P04054 whole entry, looked up): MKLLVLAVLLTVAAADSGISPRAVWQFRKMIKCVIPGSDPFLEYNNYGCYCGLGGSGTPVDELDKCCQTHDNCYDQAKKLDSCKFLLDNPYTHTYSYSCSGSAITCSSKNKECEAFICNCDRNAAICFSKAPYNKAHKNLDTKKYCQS
Numbers without * were called inactive; . = not tested or not shown.

SMILES | MT1-MMP act inh | ATG4B inhibitor | SKN-1 block | MPTP block | PLA2 ctr | others
NS(=O)(=O)c1ccc(CCNS(=O)(=O)c2cccc3nsnc23)cc1 | 2 | -5 | -4 | 0 | .
O=C(COc1ccc(Cl)cc1)NCCNC(=O)c1ccccn1 | 1 | -16 | 2 | 0 | .
CC(=O)Nc1ccc(S(=O)(=O)NCCC(=O)OC(C)C(=O)NC2(C#N)CCCCC2)cc1 (stereo not drawn) | -2 | -6 | -3 | 1 | .
CCOc1ccc(C(=O)Nc2ccccc2-c2ccccc2)cc1Cl | 6 | 45* | 1 | 5 | 48
CCc1cc2c(SCC(=O)Nc3cc(C)on3)ncnc2s1 | -4 | -7 | 1 | 0 | .
Cc1cccc(NC(=S)NC2CCSc3ccccc32)c1 (stereo not drawn) | 5 | 42* | -18 | 43 | 54*
Oc1c(Br)cc(Br)cc1/C=N/n1c(-c2ccccc2)n[nH]c1=S | -3 | 42* | -17 | -2 | 9 | ATG4B conf=45*
O=C(Cc1ccsc1)NCC(=O)Nc1ccccc1Br | 0 | 1 | 1 | -1 | .
CCOc1ccc(NCc2ccccc2OCc2cccc(F)c2)cc1 | 4 | 46* | 12 | 6 | 36 | ATG4B conf=60*
Cn1c(=NC(=O)c2ccccc2[N+](=O)[O-])sc2cccc(F)c21 | 2 | -2 | -3 | 2 | .
S=C(NCc1ccccc1)NCC1COc2ccccc2O1 (stereo not drawn) | 19 | 53* | 5 | 17 | 61*
COc1ccccc1NC(=O)CCCCCN1C(=O)c2cccc([N+](=O)[O-])c2C1=O | -2 | -4 | -9 | 1 | .
CCOc1ccc(NC(=S)Nc2cccnc2)cc1 | -4 | 4 | -2 | -2 | .
CCCCCOc1ccc(CSC(=N)N)cc1[N+](=O)[O-] | -9 | 64* | -3 | 5 | 61*
O=C(COC(=O)c1ccc(O)cc1O)N=c1sccn1Cc1ccccc1Cl | -10 | 43* | 0 | 0 | 57*
O=C(N/N=C/c1ccccc1Cl)c1nc2ccc([N+](=O)[O-])cc2c(=O)[nH]1 | 4 | 41* | 11 | 4 | 43 | ATG4B conf=66*
COc1ccc(C(=O)OCC(=O)N2CCCC2=O)c(OC)c1 | 4 | 22 | -19 | -2 | .
O=C(N/N=C/c1ccc(C(F)(F)F)cc1)c1ccc(O)cc1 | 3 | -4 | -1 | -1 | .
Cc1ccc2c(c1)cc(C)c1nnc(SCC(=O)NCc3ccco3)n12 | 6 | -7 | 9 | 0 | .
Cc1ccc(NC(=O)CSc2nc(=O)cc(N)n2-c2ccccc2)cc1 | 6 | -9 | 10 | 0 | .
O=C(C=Cc1cccc(O)c1)c1ccccc1O | 6 | -8 | 10 | 6 | .
O=C(CSc1nnc(CCc2ccccc2)n1-c1ccc(Cl)cc1)c1ccccc1 | -11 | 58* | 5 | -2 | 61*
CCCCn1c(N)c(N(CC(C)C)C(=O)C2CC(=O)N(c3ccc(C)cc3)C2)c(=O)[nH]c1=O (stereo not drawn) | -1 | -11 | -7 | 0 | .
Cc1cccc(C)c1OCc1cc(C(=O)N2CC3C[C@@H]4CC2C[C@H](C3)C4)no1 | -4 | 52* | 15 | -1 | 69*
O=C(O)c1cc2c(cc1NC(=O)c1ccccc1OC(F)F)OCCCO2 | 2 | 44* | 21 | 0 | 42 | ATG4B conf=58*
SMILES | MT1-MMP act inh | ATG4B inhibitor | SKN-1 block | MPTP block | PLA2 ctr | others
Cc1c(Cl)cccc1NS(=O)(=O)c1ccc2c(c1)C1C=CCC1C(c1ccc(C(=O)O)cc1)N2 (stereo not drawn) | 1 | 101* | 7 | -3 | 92*
Cc1ncccc1C(=O)N1CCCC(c2cc(C(=O)Nc3ccc(C(C)(C)C)cc3)no2)C1 (stereo not drawn) | -1 | . | 1 | 0 | .
CC(C)(C)NC(=O)C(=O)NNC(=O)COc1ccc(Br)cc1 | 7 | -7 | -10 | 3 | .
CCCc1nc(SCC(=O)N2c3ccccc3CC2C)c2c(C)c(C)sc2n1 (stereo not drawn) | -5 | 69* | 10 | 2 | 81*
O=C(NCc1cccc(F)c1)c1ccc(N2C(=O)Cn3c(cc4sccc43)C2=O)cc1 | 1 | 41* | 10 | -2 | 34
O=C(NCCc1ccccc1Cl)c1cc(COc2ccc(F)cc2F)on1 | 0 | 46* | 8 | 0 | 55*
Cc1c(/C=N/NC(=O)c2ccc(O)cc2)c2ccccn2c1C(=O)c1ccc(F)cc1 | 3 | 6 | 10 | -1 | .
CC(C)COC(=O)c1ccc(N2C(=O)c3ccccc3C2=O)cc1 | 0 | 45* | 10 | 1 | 17 | ATG4B conf=67*
CCCCCC(=O)Nc1ccc(C(=O)COC(=O)CN2C(=O)NC3(CCCC3)C2=O)cc1 | 0 | -3 | -1 | 3 | .
NCC12CC3CC(C1)CC(c1ccc(Br)cc1)(C3)C2 | -31 | 3 | 6 | 1 | .
O=C1Nc2ccc(F)cc2C12Nc1ccccc1-c1nnc(SCc3ccccc3Cl)nc1O2 (stereo not drawn) | 11 | 43* | 9 | 0 | 77*
O=C1/C(=C\c2cc(Cl)c(O)c(Cl)c2)SC(=S)N1Cc1ccccc1 | -44 | 44* | -1 | 9 | 60*
Cc1cccn2c(=O)nc(SCC(=O)Nc3ccc4c(c3)OCO4)nc12 | 2 | -10 | 1 | -1 | .
CSc1nnc(-c2ccc(Cl)cc2Cl)o1 | 6 | -4 | 20 | 1 | .
CCOC(=O)CSc1nc2ccccc2c(=O)n1CC1CCCC1 | 0 | 71* | 4 | 0 | 71*
CNC(=O)c1cn2c3c(ccc(Cl)c3c1=O)OC(C)C2 (stereo not drawn) | 5 | 7 | 8 | 0 | .
Cc1ccc(C)c(Cn2nnc(C(=O)Nc3ccc4c(c3)OCCO4)c2N)c1 | 7 | 55* | -2 | -1 | 65*
NC(=O)CSc1nnc(CNc2cccc(Cl)c2)n1CCc1ccccc1 | -2 | 49* | -29 | 1 | 66*
COCCn1c(C)cc(C(=O)CSc2nc(C)nc3sc4c(c23)CCC4)c1C | 6 | 57* | 12 | 10 | 37
COc1ccc(-n2cc(C(=O)c3cc(Cl)ccc3O)cc(C#N)c2=O)cc1 | -12 | -1 | 1 | 0 | .
c1ccc2c(c1)OCC(CNCC1COc3ccccc3O1)O2 (stereo not drawn) | 3 | 1 | 13 | 0 | .
N#Cc1ccccc1NC(=O)C(=O)NCCCN1CCCC1=O | -2 | -10 | 4 | 0 | .
COc1ccc(C(=O)N2CCCC(Nc3ccc(C(C)C)cc3)C2)c(OC)n1 (stereo not drawn) | 2 | 76* | -1 | 8 | 78*

Assay outcomes from PubChem BioAssay.
